Hits are enriched below; roughly 3.1% of the tested compounds scored in any of these assays.
VIM-2 inhibitor – inhibitors of Pseudomonas aeruginosa VIM-2 metallo-beta-lactamase | inhibition, % at 5.6 µM | hit rate 0.89% among 290,000 | purified VIM-2, nitrocefin hydrolysis, epi-absorbance fluorescence | AID 1527;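 active = inhibition above the mean of all tested compounds plus 3 SD, cutoff set per screening run, cut at about 7.5% in these data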;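 note: red hydrolysis product quenches plate fluorescence so inhibitors raise well fluorescence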
core dimer inh – HCV core protein dimerization inhibition. hit rate 0.33% among 300,000. TR-FRET GST/Flag-core106 dimerization, 1536-well. AID 1899. inhibition, % at 5 µM;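 active = inhibition above the mean of all tested compounds plus 3 SD, set per screening campaign, cut at about 45% in these data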
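test system = GST/Flag-tagged HCV core106 proteins | probe or stimulus = Eu donor and XL665 acceptor anti-tag antibodies | times = compound-protein-antibody incubation 4 h at 22.5 °C | signal = TR-FRET, excitation 340 nm, emission 617 and 671 nm | measure = percent inhibition of core106 dimerization signal | controls = wells lacking GST-core106 and wells with excess unlabelled core106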
HCV NS3 hel inh – HCV NS3 helicase inhibition; NS3 helicase DNA unwinding, Cy5 molecular beacon fluorescence; inhibition, % at 10.9 µM; hit rate 0.56% among 290,000; AID 1800;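 active = inhibition above the mean of all tested compounds plus 3 SD, set per campaign, cut at about 35% in these data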
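test system = hepatitis C virus NS3 helicase domain fragment enzyme | reagent = annealed dual-labelled DNA beacon duplex, ATP-started | times = 1 h at 25 °C | detection = Cy5 fluorescence, 0 and 60 min reads | read-out basis = percent inhibition from t60/t0 fluorescence ratio | control set = DMSO and thioflavine S | replication = one well per compound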
UBC9 SUMO inh – SUMOylation inhibition; HTRF SUMOylation assay, SAE1/SAE2 + UBC9, in vitro; inhibition, % at 35 µM; hit rate 0.36% among 290,000; AID 2006; in the data active = inhibition above about 50%, passing the limit was not always enough
Target sequence (P63279 whole entry, looked up): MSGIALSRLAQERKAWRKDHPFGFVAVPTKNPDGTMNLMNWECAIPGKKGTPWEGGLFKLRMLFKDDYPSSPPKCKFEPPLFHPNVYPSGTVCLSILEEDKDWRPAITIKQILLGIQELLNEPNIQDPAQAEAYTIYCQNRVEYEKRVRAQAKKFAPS
IMP-1 inhibitor – inhibitors of Pseudomonas aeruginosa IMP-1 metallo-beta-lactamase; inhibition, % at 5.6 µM; hit rate 0.45% among 290,000; purified IMP-1, nitrocefin hydrolysis, epi-absorbance fluorescence;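 active = inhibition above the mean plus 3 SD of all compounds in the same screening run, cut at about 4.5% in these data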
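system = purified recombinant IMP-1 beta-lactamase | amount = 0.2 nM IMP-1, as dispensed | medium = HEPES buffer pH 7.1 with ZnSO4 and Brij 35 | times = 25 °C, 15 min preincubation, 25 min reaction | detection = plate fluorescence quenching by hydrolysis product, ex 480/em 530 nm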
PHOSPHO1 inh – inhibitors of human PHOSPHO1 phosphatase; Q8TCT1; recombinant PHOSPHO1, absorbance phosphatase assay; inhibition, % at 13.3 µM; hit rate 1.1% among 290,000; in the data active = inhibition above about 60%
Target sequence (Q8TCT1 whole entry, looked up): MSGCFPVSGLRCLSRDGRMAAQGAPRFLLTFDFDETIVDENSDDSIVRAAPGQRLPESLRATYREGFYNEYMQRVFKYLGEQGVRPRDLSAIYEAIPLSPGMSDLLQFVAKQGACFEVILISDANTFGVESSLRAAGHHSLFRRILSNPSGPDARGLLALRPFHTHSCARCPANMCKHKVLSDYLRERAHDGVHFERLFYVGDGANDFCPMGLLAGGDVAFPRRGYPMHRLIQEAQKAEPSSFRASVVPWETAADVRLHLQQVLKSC
NS3 helicase cf – confirmation of Hepatitis C virus NS3 helicase inhibitors; shares compounds with HCV NS3 hel inh; NS3 helicase DNA unwinding, Cy5 molecular beacon fluorescence; inhibition, % at 10.9 µM; hit rate 31% among 1,600; AID 1943;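 active = inhibition above the mean of all tested compounds plus 3 SD, cutoff set per campaign, cut at about 36% in these data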
FID counter trip – counter-screen for HCV NS3 helicase inhibitors: DNA intercalator displacement; shares compounds with HCV NS3 hel inh; DNA fluorescent intercalator displacement, fluorescence; inhibition, % at 7.9 µM; hit rate 4% among 1,600; AID 1945; in the data active = inhibition above about 37%;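 note: higher means more displacement of ethidium bromide from the DNA hairpin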
DNA FID DR – DNA intercalator displacement in dose response. 120 tested, under 10 active. IC50, µM. shares compounds with HCV NS3 hel inh. fluorescent intercalator displacement from DNA, fluorescence; call rule not given here
Large screens that a line does not name were inactive (follow-up assays come after a bar, where shown).

N=c1c(S(=O)(=O)c2ccc(Cl)cc2)cc2c(=O)n3ccccc3nc2n1Cc1ccco1	HCV NS3 hel inh 45 (no result: UBC9 SUMO inh) | NS3 helicase cf 70 | FID counter trip 48
Cc1ccc(C(=O)C2=C(O)C(=O)N(Cc3ccco3)C2c2cccc(Cl)c2)o1 (stereo unspecified)	HCV NS3 hel inh 74 | NS3 helicase cf 71 | FID counter trip inactive | DNA FID DR inactive
CC(C)OC(=O)c1cc2c(ccn2C)n1CC(=O)N(Cc1ccccc1)c1ccc(F)cc1	HCV NS3 hel inh 38 | NS3 helicase cf inactive | FID counter trip inactive
CN1C(=O)C(=C2CCCCCC2)SC1=S	none
CCOc1ccccc1C(=O)N1CCN(c2ccc(C(F)(F)F)cn2)CC1	none
CC1CCCC2(C1)NC(=S)c1c(sc3c1CCCC3)N2 (stereo unspecified)	core dimer inh 53, HCV NS3 hel inh 36 | NS3 helicase cf inactive | FID counter trip inactive
CCn1cc(C(=O)NCCC(=O)NCCCO)c(=O)c2cc3c(cc21)OCO3	none
C=CCOc1ccc(Br)cc1/C=C1\NC(=S)N(C(C)=O)C1=O	HCV NS3 hel inh 40 | NS3 helicase cf inactive | FID counter trip inactive
CC(=O)NC(c1ccc(Cl)cc1Cl)c1ccc2cccnc2c1O (stereo unspecified)	HCV NS3 hel inh 36.2 (no result: core dimer inh) | NS3 helicase cf inactive | FID counter trip inactive
CCOC(=O)c1cc2c(=O)n3ccccc3nc2n(CCOC)c1=NC(=O)C(C)(C)C	none
COc1cc(C(=O)OCC(=O)NC(=O)C2CCCCC2)ccc1OC(F)F	none
O=C(C1=C(O)C(=O)N(Cc2ccco2)C1c1cccc(O)c1)c1ccco1 (stereo unspecified)	none
CCOC(=O)c1sc2nc3c(SCCC(=O)O)cc(C(=O)c4cc(OC)ccc4O)cn3c(=O)c2c1C	HCV NS3 hel inh 40, UBC9 SUMO inh 74 (no result: core dimer inh) | NS3 helicase cf 83 | FID counter trip inactive | DNA FID DR inactive
O=C(CC1SC(=O)N(c2ccccc2)C1=O)Nc1ccc(Br)cc1 (stereo unspecified)	HCV NS3 hel inh 37 | NS3 helicase cf inactive | FID counter trip inactive
COc1cccc(OCc2nc3c4cnn(-c5ccccc5)c4ncn3n2)c1	none
Cc1cc(C(=O)C(C)OC(=O)c2ccc(NC(=O)CC#N)cc2)c(C)n1-c1ccccc1 (stereo unspecified)	none (no result: VIM-2 inhibitor, HCV NS3 hel inh, UBC9 SUMO inh, IMP-1 inhibitor, PHOSPHO1 inh)
Cc1cc([N+](=O)[O-])nn1CC(=O)N/N=C/c1ccccc1F	none
CCn1c(CCc2nc3ccccc3[nH]2)n[nH]c1=S	none
Cc1ccc(S(=O)(=O)N2CCOCC2)cc1C(=O)NNC(=O)c1ccoc1C	none
CCn1cc(S(=O)(=O)Nc2cc(F)ccc2C)cn1	HCV NS3 hel inh 59 | NS3 helicase cf inactive | FID counter trip inactive
CNc1c(NC(=O)c2ccc3c(c2)OCO3)c(=O)oc2ccccc12	none
Cc1ccc(C(=O)C2=C(O)C(=O)N(Cc3cccnc3)C2c2ccc(Br)cc2)o1 (stereo unspecified)	HCV NS3 hel inh 40 | NS3 helicase cf inactive | FID counter trip inactive
COc1ccc2ccccc2c1C1CC(=O)N2CN(Cc3ccco3)CSC2=C1C#N (stereo unspecified)	HCV NS3 hel inh 47, PHOSPHO1 inh 72 | NS3 helicase cf 46 | FID counter trip inactive
CN(C)c1ccc(NC(=O)C2C3C=CC(C3)C2C(=O)O)cc1 (stereo unspecified)	HCV NS3 hel inh 55.7 (no result: core dimer inh) | NS3 helicase cf inactive | FID counter trip inactive
CC(C)CN=Cc1c(O)c([N+](=O)[O-])cc2oc3c(c12)CCCC3	HCV NS3 hel inh 46, IMP-1 inhibitor 10 | NS3 helicase cf inactive | FID counter trip 63
O=C(O)CSc1cc(NS(=O)(=O)c2ccc(Br)cc2)c2ccccc2c1O	HCV NS3 hel inh 55, UBC9 SUMO inh 76 | NS3 helicase cf 70 | FID counter trip inactive
C/C(N=Nc1nc2ccccc2s1)=N\Nc1ccccc1O	none
Cc1ccc(NS(=O)(=O)c2c(C)[nH]c(C)c2C(=O)N2CCCCC2)cc1F	none
CCCOc1cccc(C2/C(=C(\O)c3ccc4c(c3)OCCO4)C(=O)C(=O)N2CCCn2ccnc2)c1 (stereo unspecified)	HCV NS3 hel inh 41.0 | NS3 helicase cf inactive | FID counter trip inactive
CCOC(=O)N1CCN(CC(=O)Nc2c(C(=O)OC)[nH]c3ccccc23)CC1	none
O=c1c2c(-c3ccco3)csc2nc(SCc2cn3cccnc3n2)n1-c1ccccc1	core dimer inh 66, HCV NS3 hel inh 62 | NS3 helicase cf 94 | FID counter trip inactive | DNA FID DR inactive
CC(C)COC(=O)c1cc(-c2ccc(/C=N/n3cnnc3)o2)ccc1Cl	none
O=C(CCC(=O)c1cccs1)NC(c1ccccc1)c1ccccc1	none
CC1=NN(c2ccc(C(=O)O)cc2)C(=O)/C1=C/c1ccc(-c2ccccc2F)o1	HCV NS3 hel inh 39 | NS3 helicase cf inactive | FID counter trip inactive
Cc1ccc(C(=O)C2=C(O)C(=O)N(Cc3ccco3)C2c2cccc(Br)c2)o1 (stereo unspecified)	HCV NS3 hel inh 101 | NS3 helicase cf 92 | FID counter trip inactive
CCN1C(=O)[C@H]2[C@@H](c3ccc(-c4ccc(OC)cc4)cc3)N3CCCC[C@@]3(C(=O)OC)[C@H]2C1=O	none (no result: VIM-2 inhibitor, HCV NS3 hel inh, UBC9 SUMO inh, IMP-1 inhibitor, PHOSPHO1 inh)
Cc1c(OCC(=O)NCCN2CCOCC2)ccc2c(-c3ccccc3)cc(=O)oc12	none
CC(=O)OCCCNc1cc(SCc2ccco2)c2nonc2c1[N+](=O)[O-]	HCV NS3 hel inh 40.9 | NS3 helicase cf inactive | FID counter trip inactive
Cc1cccn2c(=O)c3cc(C(=O)NCCN4CCOCC4)c(=N)n(CCCN4CCOCC4)c3nc12	none
CCOC(=O)c1c(C)oc2c(F)c(F)c(F)c(F)c2c1=O	HCV NS3 hel inh 42, IMP-1 inhibitor 8.8 | NS3 helicase cf inactive | FID counter trip inactive
O=C1NN(c2ccccc2)C(=O)/C1=C/c1ccc(Sc2cccc3ccccc23)o1	HCV NS3 hel inh 53 | NS3 helicase cf 75 | FID counter trip inactive | DNA FID DR inactive
O=C(Cn1ccc(C(F)(F)F)n1)N/N=C/c1ccc2c(c1)OCO2	none
Cn1c(SCc2n[nH]c(=S)n2-c2ccccc2)nnc1-c1ccccc1	HCV NS3 hel inh 47 | NS3 helicase cf inactive | FID counter trip inactive
Cc1c(NC(=O)CSc2ccccc2Cl)c(=O)n(-c2ccccc2)n1C	none
CCOc1cc(C(=S)N2CCCC2)ccc1OC	none
O=C(N/N=C/c1ccco1)c1cccc(N2CCCC2=O)c1	none
O=C(c1ccccc1)c1c[nH]c(C(=O)NNc2ccccc2)c1	none

Bioassay records (PubChem)
